Bioassay records: PubChem, The Scripps Research Institute Molecular Screening Center
M5 ag: CHRM5 agonism in calcium assay; CHO-K1 hM5 cells, Fluo-8 calcium fluorescence; 0% DMSO wells, 100% maximal acetylcholine response; activation, % at 3 µM; 360,000 tested, 0.19% active; AID 624037; P08912;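 active means activation above the run's mean over test compounds plus 3 SD, cut at about 23% in these data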;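 further: signal is peak over basal fluorescence ratio across the kinetic read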
Target sequence (P08912 whole entry, looked up): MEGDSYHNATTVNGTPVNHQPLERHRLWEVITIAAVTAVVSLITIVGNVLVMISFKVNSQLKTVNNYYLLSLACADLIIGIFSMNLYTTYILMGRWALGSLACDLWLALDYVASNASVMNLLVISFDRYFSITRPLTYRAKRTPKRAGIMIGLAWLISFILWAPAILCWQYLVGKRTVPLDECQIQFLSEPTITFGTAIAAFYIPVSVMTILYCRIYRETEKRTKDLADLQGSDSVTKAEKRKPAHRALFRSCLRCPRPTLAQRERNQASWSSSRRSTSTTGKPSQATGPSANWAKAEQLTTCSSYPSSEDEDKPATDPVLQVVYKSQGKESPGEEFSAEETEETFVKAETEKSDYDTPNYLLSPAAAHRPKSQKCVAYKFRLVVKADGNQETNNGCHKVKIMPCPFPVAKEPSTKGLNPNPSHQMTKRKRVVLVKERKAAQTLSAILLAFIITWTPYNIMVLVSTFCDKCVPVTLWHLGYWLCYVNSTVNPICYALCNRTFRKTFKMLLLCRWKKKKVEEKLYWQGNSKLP
CHRM5 PAM: positive allosteric modulators of human muscarinic M5 receptor | 360,000 tested, 0.3% active | activation, % at 3 µM | P08912 | CHO-K1 hM5, Fluo-8 calcium, ACh EC20 PAM; 0% = ACh EC20, 100% = ACh EC100;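 active means activation above the run cutoff, the mean activation of all test compounds plus 3 SD, cut at about 18% in these data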
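Measured by: Fluo-8 calcium fluorescence; material: human M5 receptor in CHO-K1 cells; schedule: Post-acetylcholine fluorescence recording 140 s; benchmarks: low control EC20 acetylcholine (0%), high control EC100 acetylcholine (100%); read-out: Max/basal fluorescence ratio as % of EC20–EC100 ACh window; compound: single dose, 3 µM nominal final test concentration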
M4 ag: CHRM4 agonism in calcium assay | activation, % at 3 µM | CHO-K1 hM4/Gqi5, Fluo-8 calcium fluorescence; vehicle 0%, full acetylcholine response 100% | AID 624127 | 360,000 tested, 0.14% active | P08173;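 active means activation above the run mean over all test wells plus 3 SD, cut at about 32% in these data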;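 further: peak over basal fluorescence ratio per well then scaled between controls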
CHRM5 antagonist: CHRM5 antagonism in calcium assay; P08912; CHO-hM5 cells, Fluo-8 calcium fluorescence, ACh EC80; inhibition, % at 3 µM; 360,000 tested, 0.59% active; AID 624040;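 active means inhibition above a per-plate cutoff, the mean of that plate's test compounds plus 3 SD, cut at about 27% in these data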
M4 PAM: potentiates acetylcholine response at human M4 receptor. activation, % at 3 µM. 360,000 tested, 0.4% active. P08173. CHO-K1 hM4/Gqi5, Fluo-8 calcium fluorescence, ACh EC20; 0% = ACh EC20, 100% = maximal ACh. AID 624126;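 active means activation above its plate's cutoff, the mean activation of sample wells plus 3 SD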
M4 antag: blocks acetylcholine activation of human M4 receptor; CHO-hM4 cells, ACh EC80, Fluo-8 calcium fluorescence; inhibition, % at 3 µM; 360,000 tested, 0.73% active; P08173;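 active means inhibition above its plate's cutoff, the mean inhibition of sample wells plus 3 SD, cut at about 27% in these data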
Large screens that a line does not name were inactive. This is a sample that favours compounds with a hit; in the whole collection about 1.8% have one here.

Cn1nc(CC(=O)Nc2ccc3c(c2)OCCO3)c2ccccc2c1=O	CHRM5 antagonist 32
CCN(CC)c1ccc(/C=C(/C#N)c2nc3ccccc3[nH]2)c(OC(C)C)c1	M4 ag 57
COC(=O)c1oc2ccc(Br)cc2c1NC(=O)CCCN1C(=O)c2ccccc2C1=O	CHRM5 antagonist 28.8, M4 antag 97.6
N#Cc1c(Cl)nc(N/N=C/c2ccccc2)c(Cl)c1Cl	none
COc1ccc(Oc2c(OC)cc([N+](=O)[O-])c3ncccc23)cc1	none
CCCOC(=O)C1[C@H]2C(=O)N(C(C)c3ccc(OC)cc3)C[C@]23C=C[C@H]1O3 (some centres undefined)	none
CC1=CC(C)C(/C=N/N=C(N)N)C(C)C1 (centres undefined)	CHRM5 PAM 21
CCCn1c(N)c(C(=O)CSc2nnc(C3CC3)n2C2CC2)c(=O)[nH]c1=O	none
O=C(CNC(=O)c1ccco1)OCc1cccc(Cl)c1	none
CCOc1cc(/C=N\NC(=O)CC(=O)NCCc2ccccc2)ccc1O	CHRM5 antagonist 29
FC(F)Oc1ccc(NC(=S)NC2CCCCCCC2)cc1	CHRM5 antagonist 34
COc1ccc(-c2csc(NC(C)=O)n2)cc1OC	none
c1ccc2c(CCNc3ncnc4nc[nH]c34)cccc2c1	CHRM5 antagonist 33, M4 antag 29
Cn1c(=O)c(C(=O)NCC2CCCO2)c(O)c2ccccc21 (centres undefined)	M4 antag 33
Cc1cccc(Nc2nc(NCC3CCCO3)nc(N)c2[N+](=O)[O-])c1 (centres undefined)	M4 PAM 24
Cc1nc2ccccc2nc(C)c1=NOCc1cccc(F)c1	none
CC(C)N(C(=O)[C@H]1C[C@H](CC(=O)NCCc2ccccn2)C(=O)N2CCc3c([nH]c4cc(CCC(=O)N(C)C)ccc34)[C@]12C)C(C)C	none
O=C(NC(NC(=S)Nc1ccc(Cl)cc1)C(Cl)(Cl)Cl)c1ccco1 (centres undefined)	none
CC(C)(C)C1CCC(CN2C(Nc3ccccc3)=NC[C@@H]2Cc2ccccc2)CC1 (some centres undefined)	CHRM5 antagonist 28.0, M4 antag 50.0
Cc1ccc(S(=O)(=O)N2CCC(c3nnc(SCCN4CCCC4)n3C)CC2)cc1	none
Cc1ccc(S(=O)(=O)NC(=O)NCCCCNC(=O)NS(=O)(=O)c2ccc(C)cc2)cc1	CHRM5 PAM 21
CN1CCCN(C(c2ccccc2)c2ccc(Cl)cc2)CC1 (centres undefined)	CHRM5 antagonist 99, M4 antag 83
Cc1oc(-c2ccccc2)cc1C(=O)Nc1cccc(C(=O)O)c1	M4 PAM 42.7
COc1ccccc1/C=C(\NC(=O)c1cccc(C)c1)C(=O)Nc1ccccn1	M4 PAM 27, M4 antag 27
CCn1c(=O)c(C(=O)NCc2ccc(F)cc2)c(O)c2ccccc21	none
COc1ccccc1NC(=O)Cc1nnc(SCC(=O)NC2CCCC2)n1C	none
CC(=O)NS(=O)(=O)c1ccc(NC(=O)C2c3ccccc3Oc3ccccc32)cc1	CHRM5 PAM 22
CC(=O)Nc1cccc(/C(C)=N/Nc2ccc(S(=O)(=O)Nc3ccccc3C(=O)O)cc2[N+](=O)[O-])c1	M4 PAM 20
CCn1cc([N+](=O)[O-])c(C(=O)N2CCCc3ccccc32)n1	M4 PAM 22
CC1CCCC(NC(=O)CCNC(=O)c2ccc([N+](=O)[O-])cc2)C1C (centres undefined)	none
O=C(Nc1ccc(F)cc1)c1nc(S(=O)(=O)Cc2ccccc2)ncc1Cl	M4 antag 36
Cc1ccc(Cn2nnc3c(=O)[nH]c(C4CCN(S(=O)(=O)c5ccc(F)cc5)CC4)nc32)cc1	M4 antag 32
Oc1ccc(Cl)cc1C1=NNC(c2cc(Br)cc3c2OCOC3)C1 (centres undefined)	CHRM5 PAM 21
O=[N+]([O-])c1ccc(S(=O)(=O)c2cccc(C(F)(F)F)c2)nc1	M4 antag 45.6
CCOC(=O)N1CCN(C(=O)CCCCn2c(=S)[nH]c3ccsc3c2=O)CC1	M4 PAM 19
O=C(CCCn1c(=O)[nH]c2ccsc2c1=O)N1CCCCC1	CHRM5 PAM 26
CN1C(=O)c2cccc(NC(=O)C3CCCCC3)c2C1=O	M4 PAM 19
COc1ccccc1C(=O)COC(=O)c1cccs1	none
CCN(CC)C(=O)CSc1nc2ccccc2c(=O)n1OC(C)C	CHRM5 PAM 23
Cc1ccccc1S(=O)Cc1ccc(C(=O)NCCN2CCOCC2)o1 (centres undefined)	none
Cc1ccc(OCCN2C(=O)C(=O)c3cc(C)ccc32)cc1	none
CCOCC(=O)Nc1ccccc1C(=O)O	M4 PAM 26
O=C(c1ccc2c(c1)OCO2)C1CCCN(Cc2ccc(OC(F)F)cc2)C1 (centres undefined)	M4 antag 33
O=C(NC(=S)NNC(=O)c1cccs1)c1ccco1	none
CCCc1nn(-c2cc(Cl)ccc2OC)c2c1C(=O)CC(C)(C)C2	none
CCOC(=O)c1cnc2c(C)cc(Cl)cc2c1NCCCN1CCOCC1	none
CC(C)N1CCOC1c1ccccc1 (centres undefined)	none
CC(=O)Nc1ccc(S(=O)(=O)N2CCCC2C(=O)Nc2ccc(F)cc2)cc1 (centres undefined)	none
CC(C)CCN1C(=O)c2ccccc2C1c1nnnn1C(C)C (centres undefined)	none
COc1ccc(-c2cc(CNC(=O)CCl)on2)cc1	CHRM5 PAM 19.3
COc1ccc(N2CCN(c3ncnc4c3[nH]c3ccccc34)CC2)cc1	CHRM5 antagonist 28, M4 antag 28
CC(C)N(Cc1nccn1C)C(=O)CC1C(=O)NCCN1Cc1ccc(F)cc1 (centres undefined)	none
O=C(NNC(=S)NC(=O)C12CC3CC(CC(C3)C1)C2)c1ccncc1	M5 ag 28, M4 ag 76
Cc1csc(/C(=N\O)c2csc(C)n2)n1	M4 PAM 21
Cc1cc(C)nc(/N=C(\N)Nc2ccc(OCCC(C)C)cc2)n1	M5 ag 64, M4 ag 105, CHRM5 antagonist 76, M4 antag 86
CC(C)CC(N)c1csc(Nc2cc(Oc3ccccc3)ncn2)n1 (centres undefined)	none
CN(C)Cc1ccccc1CCc1ccccc1	CHRM5 antagonist 30, M4 antag 31
